ARFGAP1 inh: inhibitors of rat ARFGAP1 GAP activity, primary screen, biochemical, fluorescence polarization, GDP tracer; Arfgap1-stimulated ARF1 GTP hydrolysis, GDP FP detection; inhibition, % at 16.5 µM; ADP-ribosylation factor GTPase-activating protein 1 (Rattus norvegicus), Q62848; actives 0.26% (n = 360,000);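 active means inhibition above a per-plate limit, mean inhibition of low control wells plus 3 SD, cut at about 25% in these data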;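 further: 0% = DMSO wells with enzyme and 100% = wells lacking Arfgap1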
Target sequence (Q62848 1-136 limits assumed): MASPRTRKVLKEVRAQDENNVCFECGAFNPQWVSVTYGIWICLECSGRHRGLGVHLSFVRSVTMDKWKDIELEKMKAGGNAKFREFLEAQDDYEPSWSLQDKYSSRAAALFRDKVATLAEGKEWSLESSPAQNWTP
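Material: truncated rat Arfgap1 GAP domain; Incubation: compound-enzyme preincubation 20 min, reaction 120 min, detection 60 min, 25 °C; Read-out: percent inhibition of Arfgap1-stimulated GTP hydrolysis; Technique: FP, GDP Alexa 633 tracer displaced from anti-GDP antibody, 620/688 nm; Controls: No-Arfgap1 wells (100%) versus DMSO full-reaction wells (0%); Replication: single well per compound.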
esBAF inh: Bmi1 luciferase reporter increase in mESCs, primary screen, esBAF inhibitor project, mouse ES cells, Bmi1 luciferase knock-in, single point; 24 h; 100% = twice the neutral-well signal; reporter increase, % at 12.5 µM; actives 2% (n = 350,000); AID 602393, 2012; in the data active means activation above about 40%;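 further: 0% = median of the plate's neutral control wells and 100% = double that signal; a rise in the Bmi1 reporter signal indicates esBAF inhibition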
ASAP1 GAP inh: inhibitors of human ASAP1 ArfGAP activity, primary screen, biochemical, fluorescence polarization | ASAP1-stimulated ARF1 GTP hydrolysis, GDP FP detection | inhibition, % at 16.5 µM | actives 0.19% (n = 360,000); in the data active means inhibition above about 25%;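 further: 0% = vehicle with enzyme and substrate and 100% = no enzyme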
SMARCA2 activ: SMARCA2 (BRM) function activators, primary screen, cell-based, luminescence, high throughput. AID 652017, 2013. MG213 cells, MMTV-luciferase reporter, dexamethasone, overnight. actives 1% (n = 370,000). activation, % at 9.1 µM; in the data active means activation above about 7.8%;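 further: 0% = vehicle wells and 100% = reference activator wells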
ASAP1 GAP conf: ASAP1 GAP activity inhibitors, confirmation, biochemical, fluorescence polarization, human, triplicate; shares compounds with ASAP1 GAP inh; ASAP1-stimulated Arf1 GTPase, GDP fluorescence polarization; inhibition, % at 16.5 µM; actives 37% (n = 620); AID 624431, 2012;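 active means mean inhibition over triplicates exceeds the hit threshold derived for the earlier primary screening run, cut at about 25% in these data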
ARFGAP1 confirm: ARFGAP1 inhibitor hit confirmation, biochemical, fluorescence polarization, triplicate | ARFGAP1-stimulated ARF1 GTP hydrolysis, GDP tracer FP | actives 30% (n = 890) | AID 651608, 2012 | shares compounds with ARFGAP1 inh | inhibition, % at 16.5 µM;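 active means average inhibition over triplicates above the hit cutoff set in the earlier primary screen, cut at about 25% in these data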;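 further: 0% = Arfgap1 plus ARF1-GTP with DMSO and 100% = wells lacking Arfgap1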
Target sequence (Q62848 whole entry, looked up): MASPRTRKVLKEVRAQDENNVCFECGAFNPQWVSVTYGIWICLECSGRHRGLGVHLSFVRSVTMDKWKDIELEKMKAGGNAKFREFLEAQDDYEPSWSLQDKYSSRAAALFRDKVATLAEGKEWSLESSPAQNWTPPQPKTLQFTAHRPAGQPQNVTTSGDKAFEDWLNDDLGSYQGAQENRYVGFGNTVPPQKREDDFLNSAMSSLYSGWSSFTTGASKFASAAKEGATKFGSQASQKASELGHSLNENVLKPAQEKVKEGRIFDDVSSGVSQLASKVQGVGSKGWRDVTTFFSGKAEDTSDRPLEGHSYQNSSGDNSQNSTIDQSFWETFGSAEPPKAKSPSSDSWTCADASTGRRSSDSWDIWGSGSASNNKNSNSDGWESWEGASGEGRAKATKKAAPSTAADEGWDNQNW
* marks the source's active call; other numbers are inactive results; ? = inconclusive; nt = not tested or not shown. Most compounds without a hit are left out; they make up all but 2.6% or so of the library.

SMILES	ARFGAP1 inh	esBAF inh	ASAP1 GAP inh	SMARCA2 activ	ASAP1 GAP conf	ARFGAP1 confirm
Cc1ccc(CCNC(=O)C2CC(c3ccccc3[N+](=O)[O-])=NO2)cc1 (stereo not drawn)	-3	-1	-6	0	nt	nt
COC(=O)Cn1cc(/C=N/NC(=O)COc2cccc3cccnc23)c2ccccc21	29*	nt	36*	2	34*	31*
COCC(=O)N1CC[C@@H]2[C@H]1c1cc(-c3cccc(OC)c3)ccc1N(C)[C@@H]2CO	nt	2	nt	nt	nt	nt
COCCNC(=O)c1ccc(CSc2nc3ccccc3s2)cc1	0	36	-20	-1	nt	nt
COCCNC(=O)c1cc2cc3ccc(OC)cc3nc2o1	-4	30	-20	6	nt	nt
C[C@H]1CN([C@@H](C)CO)C(=O)Cc2cc(NS(=O)(=O)c3ccccc3)ccc2O[C@@H]1CN(C)Cc1ccc(C(=O)O)cc1	nt	-3	nt	nt	nt	nt
CCOC(=O)c1ccc(NC(=O)Nc2ccc(F)cc2)cc1	3	nt	-8	-1	nt	nt
COc1ccc(/C=N/Nc2cc(C)nc3ccc(OC)cc23)c(OC)c1	33*	-84	43*	-7	93*	93*
Nc1nnnn1/N=C/C=C/c1ccccc1	8	19	-2	-1	nt	nt
CCCC(=O)Nc1ccc2c(c1)C(=O)N(C)C[C@@H](OC)[C@H](C)CN(CCc1ccccc1)[C@@H](C)CO2	nt	2	nt	nt	nt	nt
C=CCNC(=O)C1CCN(c2cc(C)nc(-c3ccccc3)n2)CC1	4	-3	-9	1	nt	nt
Cc1ccc(OC(=O)N2CCOCC2)cc1	8	22	-5	0	nt	nt
COc1ccc(C(=O)Nc2ccc3nc(N4CCN(C)CC4)cc(C)c3c2)c(OC)c1	50*	-3	37*	2	66*	71*
O=C(c1ccc(Cn2cc(Cl)cn2)o1)N1CCN(Cc2ccc3c(c2)OCO3)CC1	nt	5	nt	nt	nt	nt
COc1cccc(CNC(=O)[C@@H]2[C@@H](CO)[C@@H]3Cn4c(cccc4=O)[C@H]2N3C(=O)C2CC2)c1	nt	0	nt	nt	nt	nt
CC(=O)Nc1ccc(C(=O)Nc2nc(-c3cccnc3)cs2)cc1	26*	7	29*	-5	52*	39*
COc1ccc(C2C(C(=O)c3ccccc3)N3c4ccccc4C=CC3C2[N+](=O)[O-])cc1 (stereo not drawn)	27*	nt	29*	0	12	10
COc1ccc(OC)c(Nc2cc3ccccc3c(=O)[nH]2)c1	27*	-5	30*	2	16	17
COc1ccc(C(=O)Nc2cc(-c3ccc(C)cc3)no2)cc1	2	8	1	-2	nt	nt
O=C(NC1(O)C(=O)c2ccccc2C1=O)c1ccccc1	37*	nt	53*	-1	21	3
Cc1ccc2nc(SCC(=O)N3CCCCCC3)nc(=O)n2c1	62*	-10	44*	-2	44*	77*
COc1nc(Nc2nc3ccccc3c(=O)[nH]2)nc2ccc(C)cc12	8	nt	15	0	nt	nt
C[C@@H]1CN([C@H](C)CO)C(=O)c2cc(NC(=O)Cn3cnnn3)ccc2O[C@@H]1CN(C)S(=O)(=O)c1cccs1	nt	1	nt	nt	nt	nt
O=C(N/N=C/C=C/c1ccc([N+](=O)[O-])cc1)c1cccs1	60*	25	54*	1	67*	66*
COc1ccc(S(=O)(=O)N2CC[C@@H]3[C@H](CO)Nc4ccc(-c5ccccc5F)cc4[C@@H]32)cc1	nt	-1	nt	nt	nt	nt
SMILES	ARFGAP1 inh	esBAF inh	ASAP1 GAP inh	SMARCA2 activ	ASAP1 GAP conf	ARFGAP1 confirm
CC(C)(C)C(=O)COC(=O)c1cc2ccccc2cc1O	7	?	14	-2	nt	nt
Cc1ccccc1/C=N/Nc1ccnc2cc(Cl)ccc12	92*	nt	50*	-2	94*	149*
CCN(CC)CCOC(=O)c1ccc(N/C=C(/C#N)c2nc(-c3ccc(OC)c(OC)c3)cs2)cc1	115*	nt	71*	1	184*	196*
C=CCNc1nc(NCCCN2CCCC2=O)c2sc(-c3ccccc3)cc2n1	60*	2	38*	-1	14	20
O=C(N/N=C/c1cc(Cl)ccc1O)c1ccc(Br)cc1	65*	nt	52*	-5	76*	99*
Cc1cc(C)c2nc(N3C(=O)C(O)=C(C(=O)c4ccco4)C3c3cccc(O)c3)sc2c1 (stereo not drawn)	25*	3	26*	0	39*	39*
Oc1ccccc1C=NNC(=S)NN=Cc1ccccc1O	55*	-9	32*	1	58*	71*
Cc1ccc(C(=O)NC(=S)Nc2ccc(CN3CCOCC3)cc2)cc1	4	12	6	-4	nt	nt
N#Cc1ccc(CO/N=C/c2ccccc2)cc1	-4	6	2	-4	nt	nt
Cc1ccc2nc(SCC(=O)N3CCCCC3)nc(=O)n2c1	48*	10	29*	-2	33*	57*
O=C(Nc1cccc(-c2nc3ccccc3[nH]2)c1)c1cccc(NC(=O)c2ccco2)c1	77*	32	44*	7	76*	123*
COc1ccccc1Nc1cc2cc(Br)ccc2c(=O)[nH]1	31*	-5	39*	-1	34*	22
Cc1ccnc(NC(=S)NC(=O)c2ccco2)c1	4	nt	-1	7	nt	nt
O=C(/C=C\c1cn(-c2ccccc2)nc1-c1ccccc1)Nc1nccs1	50*	nt	50*	-1	32*	72*
C[C@@H]1CCCCO[C@@H](CN(C)C(=O)Cc2ccccc2)[C@H](C)CN([C@@H](C)CO)C(=O)c2cc(NC(=O)NC3CCCCC3)ccc2O1	nt	7	nt	nt	nt	nt
COc1ccc(/C=C2\C(=O)NC(=O)c3ccccc32)cc1OC	33*	nt	44*	-3	41*	19
COc1ccccc1-c1cnc2c(c1)C(=O)N([C@H](C)CO)C[C@H](C)[C@H](CN(C)Cc1ccc(C(=O)O)cc1)O2	nt	-18	nt	nt	nt	nt
COc1ccc([N+](=O)[O-])cc1NC(=O)c1ccc(-n2nc(C)cc2C)cc1	35*	nt	26*	-2	39*	71*
COc1ccc(-n2nc(C)cc2N)cc1	-8	nt	-1	-1	nt	nt
CCN1CCN(Cc2ccc(NC(=O)c3cc(NC(=O)c4cncc(-c5ccc(C#N)cc5)c4)cc(OC)c3)cc2C(F)(F)F)CC1	67*	-14	57*	8	75*	108*
